TDP2 absorb – blocks human TDP2 phosphodiesterase activity; O95551; recombinant TDP2, T5PNP hydrolysis, p-nitrophenol absorbance 415 nm; 370,000 compounds, 0.34% hits; inhibition, % at 12.8 µM;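 active = inhibition above the mean of all tested compounds plus 3 SD, set per campaign, cut at about 25% in these data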;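 note: 0% = DMSO with enzyme and 100% = buffer with substrate but no TDP2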
Target sequence (O95551 whole entry, looked up): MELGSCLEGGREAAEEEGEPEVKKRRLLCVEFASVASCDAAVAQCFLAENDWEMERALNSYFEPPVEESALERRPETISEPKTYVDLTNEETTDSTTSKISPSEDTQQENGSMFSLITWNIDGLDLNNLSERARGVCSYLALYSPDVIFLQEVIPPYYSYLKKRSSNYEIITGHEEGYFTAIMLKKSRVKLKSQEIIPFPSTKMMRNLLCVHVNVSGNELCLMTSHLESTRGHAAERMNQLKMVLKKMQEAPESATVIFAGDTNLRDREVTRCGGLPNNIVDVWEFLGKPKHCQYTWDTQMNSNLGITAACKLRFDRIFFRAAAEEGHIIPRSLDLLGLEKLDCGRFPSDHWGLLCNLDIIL
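Evaluation: % inhibition relative to enzyme-containing and enzyme-free wells. Material: recombinant human TDP2. Benchmarks: enzyme-free and DMSO wells. Timing: enzyme reaction with compound for 2 h at 37 °C. Compound dosing: 12.8 µM only. Measured by: p-Nitrophenol epi absorbance. Reagent: T5PNP substrate at 5 mM, a TopII-DNA adduct mimic. Replication: single well per compound.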
UHRF1 MBD2 ctr – UHRF1 methyl-DNA binding inhibition; 370,000 compounds, 0.75% hits; Q96T88; inhibition, % at 4.4 µM; AID 687016; UHRF1 binding to methylated oligo, TR-FRET; in the data active = inhibition above about 21%;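 note: UHRF1 SRA domain binding a hemimethylated CpG hairpin DNA probe; 0% = median of test compound wells and 100% = reference inhibitor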
LEDGF integ inh – blocks HIV-1 LEDGF/p75-dependent DNA integration; inhibition, % at 3.7 µM; AID 743269; TR-FRET IN-LEDGF/p75 DNA integration, Eu/Cy5; 370,000 compounds, 0.64% hits;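 active = inhibition above the screen-wide mean plus 3 SD, cut at about 13% in these data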;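 note: signal is the Cy5 over europium emission ratio at 671 and 618 nm; 0% = plate median of compound wells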
ARFGAP1 inh – inhibitors of rat ARFGAP1; Arfgap1-stimulated ARF1 GTP hydrolysis, GDP FP detection; 360,000 compounds, 0.26% hits; Q62848; inhibition, % at 16.5 µM;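 active = inhibition above a per-plate limit, mean inhibition of low control wells plus 3 SD, cut at about 25% in these data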;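 note: 0% = DMSO wells with enzyme and 100% = wells lacking Arfgap1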
Target sequence (Q62848 1-136 limits assumed): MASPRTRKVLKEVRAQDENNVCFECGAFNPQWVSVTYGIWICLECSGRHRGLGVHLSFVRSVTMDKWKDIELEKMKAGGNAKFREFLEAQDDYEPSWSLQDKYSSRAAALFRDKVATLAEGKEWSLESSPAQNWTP
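system = rat Arfgap1 catalytic domain, aa 1-136 | technique = FP, GDP Alexa 633 tracer displaced from anti-GDP antibody, 620/688 nm | compound = one concentration, 16.5 µM, DMSO 1.26% | medium = HEPES-based buffer, pH 7.5 | timing = compound-enzyme preincubation 20 min, reaction 120 min, detection 60 min, 25 °C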
ASAP1 inh – blocks human ASAP1-stimulated Arf1 GTP hydrolysis | inhibition, % at 16.5 µM | 360,000 compounds, 0.19% hits | GDP FP detection | AID 624377; in the data active = inhibition above about 25%;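 note: 0% = vehicle with enzyme and substrate and 100% = no enzyme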
MBD2 DNA inh – blocks human MBD2 binding to methylated DNA; TR-FRET, MBD2 binding to methylated oligonucleotide; 370,000 compounds, 0.31% hits; inhibition, % at 4.4 µM; AID 686964; in the data active = inhibition above about 13%
Active calls of the source: *. Only some compounds are listed: those with a hit (about 2% of all), similar ones and a draw of the others.

Results for C/C(=N\NC(=O)CN1CCCCC1)c1cccc([N+](=O)[O-])c1 ?
TDP2 absorb: 0; UHRF1 MBD2 ctr: 25*; LEDGF integ inh: -2; ARFGAP1 inh: -3; ASAP1 inh: -1; MBD2 DNA inh: 0

How did CN(Cc1ccccc1)C(=O)OCc1cn(Cc2cccc(Cl)c2)nn1 do in these assays?
TDP2 absorb: -3; UHRF1 MBD2 ctr: 3; LEDGF integ inh: -6; MBD2 DNA inh: 10

What do the screens show for `O=C(O)c1ccc(NC(=O)c2ccc(Cl)cc2)c(NC(=O)c2ccc(Cl)cc2)c1`?
TDP2 absorb: -11; UHRF1 MBD2 ctr: 3; LEDGF integ inh: 3; ARFGAP1 inh: -4; ASAP1 inh: 5; MBD2 DNA inh: 10

Results for Cc1nc2ccc([N+](=O)[O-])cc2[nH]1 ?
TDP2 absorb: -11; UHRF1 MBD2 ctr: -1; LEDGF integ inh: 9; ARFGAP1 inh: 6; ASAP1 inh: 3; MBD2 DNA inh: 0

How did CCC(C)(C)NC(=O)C(c1ccc(C)cc1)N(CC1CCCO1)C(=O)CCC(=O)Nc1ccccn1 (centres undefined) do in these assays?
TDP2 absorb: 12; UHRF1 MBD2 ctr: 33*; LEDGF integ inh: 1; ARFGAP1 inh: 2; ASAP1 inh: 13; MBD2 DNA inh: 2

How did CCOc1ccc(NS(=O)(=O)c2ccc(N)cc2)cc1 do in these assays?
TDP2 absorb: -8; UHRF1 MBD2 ctr: 0; LEDGF integ inh: -4; ARFGAP1 inh: -1; ASAP1 inh: -1; MBD2 DNA inh: -2

What do the screens show for `COc1ccc(N2CC(C(=O)N/N=C/c3ccc([N+](=O)[O-])cc3)CC2=O)cc1` (centres undefined)?
TDP2 absorb: 4; UHRF1 MBD2 ctr: -1; LEDGF integ inh: 0; ARFGAP1 inh: 2; ASAP1 inh: -14; MBD2 DNA inh: -3

What do the screens show for `COc1ccc(Cn2ccc3ccc(-c4ccc5ccn(C(=O)c6ccc(C)cc6)c5c4)cc32)cc1`?
TDP2 absorb: 1; UHRF1 MBD2 ctr: -5; LEDGF integ inh: 4; MBD2 DNA inh: -2

How did CCCNC(=O)OC1CC2CC1[C@H]1CCCCN1C2=O (some centres undefined) do in these assays?
TDP2 absorb: -9; UHRF1 MBD2 ctr: 23*; LEDGF integ inh: 2; ARFGAP1 inh: 11; ASAP1 inh: 7; MBD2 DNA inh: 9

How did CCN(CC)C(=O)CC[C@H]1CC[C@]2(CCCN(Cc3cccs3)C2)O1 do in these assays?
TDP2 absorb: 12; UHRF1 MBD2 ctr: -3; LEDGF integ inh: 0; MBD2 DNA inh: -4

What do the screens show for `O=[N+]([O-])c1ccc(/C=N/Nc2ccc3ccccc3c2)o1`?
TDP2 absorb: 11; UHRF1 MBD2 ctr: -9; LEDGF integ inh: 1; ARFGAP1 inh: -4; ASAP1 inh: 25*; MBD2 DNA inh: -5

How did COC(=O)[C@]12C[C@H](CC(=O)N3CCCC3)C(=O)N(CCc3ccc(OC)c(OC)c3)C1=C[C@H](C(C)C)O[C@@H]2C1CC1 do in these assays?
TDP2 absorb: 6; UHRF1 MBD2 ctr: 0; LEDGF integ inh: 1; MBD2 DNA inh: -2

How did Cc1ccc2nc(-c3ccc(NC(=O)CSc4nnc(-c5ccccc5)n4Cc4ccco4)cc3)sc2c1 do in these assays?
TDP2 absorb: 0; UHRF1 MBD2 ctr: 1; LEDGF integ inh: 4; MBD2 DNA inh: 10

What do the screens show for `COc1ccc(S(=O)(=O)N2CCOCC2)cc1NC(=O)CN(C)Cc1c(F)cccc1Cl`?
TDP2 absorb: -8; UHRF1 MBD2 ctr: 24*; LEDGF integ inh: 3; ARFGAP1 inh: 7; ASAP1 inh: 17; MBD2 DNA inh: 4

How did O=C1CSc2ccc(C(=O)N3CCCC(C(=O)N4CCCCC4)C3)cc2N1 (centres undefined) do in these assays?
TDP2 absorb: 9; UHRF1 MBD2 ctr: 2; LEDGF integ inh: -3; MBD2 DNA inh: 8

Results for Cc1cc(C)c(-c2cc(NC(=O)COC(=O)c3ccc(NC(=O)CC#N)cc3)n(-c3ccccc3)n2)cc1C ?
TDP2 absorb: -8; UHRF1 MBD2 ctr: 26*; LEDGF integ inh: -1; ARFGAP1 inh: 11; ASAP1 inh: 15; MBD2 DNA inh: 11

Results for O=S(=O)(Nc1cc(Sc2cccc3cccnc23)c(O)c2ccccc12)c1ccc(F)cc1 ?
TDP2 absorb: 24; UHRF1 MBD2 ctr: -15; LEDGF integ inh: 24*; ARFGAP1 inh: 11; ASAP1 inh: -5; MBD2 DNA inh: -37

How did Cc1ccc(OCC(=O)O)c(-n2nc3ccccc3n2)c1 do in these assays?
TDP2 absorb: 0; UHRF1 MBD2 ctr: 2; LEDGF integ inh: -1; ARFGAP1 inh: 3; ASAP1 inh: -2; MBD2 DNA inh: 3

Source: PubChem BioAssay (The Scripps Research Institute Molecular Screening Center)
